According to ChEMBL document CHEMBL3526045, “Conclusive identification of the oxybutynin-hydrolyzing enzyme in human liver” (Drug Metab Dispos, 2012):

Columns and labels:
Cocaine esterase [1] = molecular target: T1, Cocaine esterase (Homo sapiens, UniProt O00748); assay: Activity of human recombinant CES2 expressed in baculovirus-infected High Five insect cells assessed as enzyme-mediated compound formation formation treated with oxybutynin at 10 uM for 30 mins by HPLC analysis in presence of 10 uM CES1 inhibitor NDGA; assay type: ADME; conditions: 0.5 h
T1 sequence (O00748 whole entry): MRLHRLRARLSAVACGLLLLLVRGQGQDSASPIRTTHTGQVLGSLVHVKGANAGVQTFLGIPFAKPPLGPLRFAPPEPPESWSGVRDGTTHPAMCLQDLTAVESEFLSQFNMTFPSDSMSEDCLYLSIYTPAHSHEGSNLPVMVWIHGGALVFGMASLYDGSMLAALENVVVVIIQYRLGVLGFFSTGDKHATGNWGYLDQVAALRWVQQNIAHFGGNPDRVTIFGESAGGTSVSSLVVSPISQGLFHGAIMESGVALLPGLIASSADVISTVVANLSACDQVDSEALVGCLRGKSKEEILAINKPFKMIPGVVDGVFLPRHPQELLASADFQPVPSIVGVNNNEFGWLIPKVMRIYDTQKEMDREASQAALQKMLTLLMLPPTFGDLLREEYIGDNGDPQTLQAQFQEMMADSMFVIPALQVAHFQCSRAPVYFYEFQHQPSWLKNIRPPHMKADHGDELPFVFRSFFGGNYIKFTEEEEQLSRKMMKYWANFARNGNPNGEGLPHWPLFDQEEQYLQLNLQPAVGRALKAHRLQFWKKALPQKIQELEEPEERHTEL
Method in brief: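 Oxybutynin (10 μM) hydrolysis to CPGA by recombinant CES2-expressing microsomes at 0.1 mg/mL final protein, in 0.05 mol/L Tris-HCl pH 7.6 at 37 °C. Inhibitor was added before a 5 min preincubation, with at most 0.2% final DMSO. Substrate addition started the reaction, which ran 30 min. It was stopped with ACN/1% formic acid plus internal standard. CPGA was quantified by LC-MS/MS in negative MRM mode, as relative activity versus control, in duplicate.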

[2] = Activity of human recombinant CES1b/CES1A1 expressed in baculovirus-infected High Five insect cells assessed as intrinsic clearance for enzyme-mediated 2-cyclohexyl-2-phenylglycolic acid formation per mg of protein by Michaelis-Menten equation; assay type: ADME
Method in brief: (§1)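 Oxybutynin (2.5–250 μM) incubated 15 min at 37 °C in 0.05 mol/L Tris-HCl pH 7.6 after 5 min pre-incubation. Final protein: liver microsomes 0.05, liver cytosol 0.1, recombinant CES1 microsomes 0.05 mg/mL. Stopped with acetonitrile/1% formic acid plus internal standard; CPGA quantified by LC-MS/MS in negative MRM mode; duplicates. Km, Vmax from Michaelis-Menten fit; CLint = Vmax/Km.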

Cocaine esterase [3] = molecular target: T1, Cocaine esterase; assay: Activity of human recombinant CES2 expressed in baculovirus-infected High Five insect cells assessed as 5 uM CES2 inhibitor loperamide-mediated inhibition of enzyme-mediated 2-cyclohexyl-2-phenylglycolic acid formation at 10 uM for 30 mins by HPLC analysis; conditions: 0.5 h
Liver microsome [4] = assay: Drug metabolism in human liver microsomes assessed as 2-cyclohexyl-2-phenylglycolic acid formation by Michaelis-Menten equation; assay type: ADME; method in brief: as §1
[5] = Drug metabolism in human liver cytosol; assay type: ADME, tissue-based
Liver microsome [6] = assay: Intrinsic clearance in human liver microsomes assessed as 2-cyclohexyl-2-phenylglycolic acid formation per mg of protein by Michaelis-Menten equation; assay type: ADME; method in brief: as §1
Liver cytosol [7] = assay: Drug metabolism in human liver cytosol assessed as 2-cyclohexyl-2-phenylglycolic acid formation by Michaelis-Menten equation; assay type: ADME, tissue-based; method in brief: as §1
Cocaine esterase [8] = molecular target: T1, Cocaine esterase; assay: Activity of human recombinant CES2 expressed in baculovirus-infected High Five insect cells assessed as enzyme-mediated 2-cyclohexyl-2-phenylglycolic acid formation per mg of protein by Michaelis-Menten equation; assay type: ADME
Liver cytosol [9] = assay: Intrinsic clearance in human liver cytosol assessed as 2-cyclohexyl-2-phenylglycolic acid formation per mg of protein by Michaelis-Menten equation; assay type: ADME, tissue-based; method in brief: as §1
Cocaine esterase [10] = molecular target: T1, Cocaine esterase; assay: Activity of human recombinant CES2 expressed in baculovirus-infected High Five insect cells assessed as intrinsic clearance for enzyme-mediated 2-cyclohexyl-2-phenylglycolic acid formation per mg of protein by Michaelis-Menten equation; assay type: ADME
Cocaine esterase [11] = molecular target: T1, Cocaine esterase; assay: Activity of human recombinant CES2 expressed in baculovirus-infected High Five insect cells assessed as 50 uM CES1 inhibitor clopidogrel-mediated inhibition of enzyme-mediated 2-cyclohexyl-2-phenylglycolic acid formation at 10 uM for 30 mins by HPLC analysis; conditions: 0.5 h
Liver cytosol [12] = assay: Drug metabolism in human liver cytosol assessed as 2-cyclohexyl-2-phenylglycolic acid formation per mg of protein by Michaelis-Menten equation; assay type: ADME, tissue-based; method in brief: as §1
Liver microsome [13] = assay: Drug metabolism in human liver microsomes assessed as 2-cyclohexyl-2-phenylglycolic acid formation per mg of protein by Michaelis-Menten equation; assay type: ADME; method in brief: as §1
[14] = Drug metabolism in human liver microsomes; assay type: ADME
[15] = Activity of human recombinant CES1b/CES1A1 expressed in baculovirus-infected High Five insect cells assessed as enzyme-mediated 2-cyclohexyl-2-phenylglycolic acid formation by Michaelis-Menten equation; assay type: ADME; method in brief: as §1
Cocaine esterase [16] = molecular target: T1, Cocaine esterase; assay: Activity of human recombinant CES2 expressed in baculovirus-infected High Five insect cells assessed as 30 to 300 uM CES1 inhibitor procainamide-mediated inhibition of enzyme-mediated 2-cyclohexyl-2-phenylglycolic acid formation at 10 uM for 30 mins by HPLC analysis; conditions: 0.5 h
[17] = Activity of human recombinant CES1b/CES1A1 expressed in baculovirus-infected High Five insect cells assessed as enzyme-mediated 2-cyclohexyl-2-phenylglycolic acid formation per mg of protein by Michaelis-Menten equation; assay type: ADME; method in brief: as §1
Cocaine esterase [18] = molecular target: T1, Cocaine esterase; assay: Activity of human recombinant CES2 expressed in baculovirus-infected High Five insect cells assessed as 5 uM CES1 inhibitor clopidogrel-mediated inhibition of enzyme-mediated 2-cyclohexyl-2-phenylglycolic acid formation at 10 uM for 30 mins by HPLC analysis; conditions: 0.5 h
[19] = substrate: CCN(CC)CC#CCOC(=O)C(O)(c1ccccc1)C1CCCCC1; assay: Activity of human recombinant CES2 expressed in baculovirus-infected High Five insect cells assessed as enzyme-mediated 2-cyclohexyl-2-phenylglycolic acid formation by Michaelis-Menten equation; assay type: ADME
[20] = substrate: CCN(CC)CC#CCOC(=O)C(O)(c1ccccc1)C1CCCCC1; assay: Activity of human CES2; assay type: ADME

With O=C(O)C(O)(c1ccccc1)C1CCCCC1 (stereo unspecified) as the molecule, how does the Drug metabolism (Cocaine esterase [1]) read?
The Drug metabolism was “metabolite_detected”.

Which clearance [2] does the source give for CCN(CC)CC#CCOC(=O)C(O)(c1ccccc1)C1CCCCC1.Cl (stereo unspecified) [OXYBUTYNIN CHLORIDE] here?
Its clearance is 18 µL/min/mg.

And the “inhibition (INH)” value (Cocaine esterase [3])?
The value was 58%.

What about the Km (Liver microsome [4]) of the same molecule?
Its Km is 22 µM.

And the Km [5]?
The Km was 13 µM.

What about the CLint (Liver microsome [6]) of the same molecule?
The CLint was 5.9 µL/min/mg.

And the Km (Liver cytosol [7])?
The Km was 13 µM.

And the Vmax (Cocaine esterase [8])?
The Vmax was 32 pmol/min.

What about the CLint (Liver cytosol [9]) of the same molecule?
The CLint was 8.2 µL/min/mg.

And the clearance (Cocaine esterase [10])?
Its clearance is 0.51 µL/min/mg.

What about the “inhibition (INH)” value (Cocaine esterase [11]) of the same molecule?
The value was 53%.

And the Vmax (Liver cytosol [12])?
The Vmax was 110 pmol/min.

What about the Vmax (Liver microsome [13]) of the same molecule?
The Vmax was 130 pmol/min.

What about the Km [14] of the same molecule?
Its Km is 22 µM.

What about the Km [15] of the same molecule?
Its Km is 17 µM.

What about the “inhibition (INH)” value (Cocaine esterase [16]) of the same molecule?
Its value is < 14%.

What about the Vmax [17] of the same molecule?
The Vmax was 310 pmol/min.

And the “inhibition (INH)” value (Cocaine esterase [18])?
Its value is < 11%.

B1: Cocaine esterase (Homo sapiens) (protein)
chain: T1 sequence (O00748 whole entry)
What does the source list for B1?
Km [19]: 62 µM; Km [20]: 1100 µM; Vmax [20]: 0.36 µmol/min/mg
